Test results as given in ChEMBL document CHEMBL1145247, “4-Alkyl and 4,4'-dialkyl 1,2-bis(4-chlorophenyl)pyrazolidine-3,5-dione derivatives as new inhibitors of bacterial cell wall biosynthesis” (Bioorg Med Chem Lett, 2005).
Converted amounts (≈) assume the structure as drawn.

Tests used:
Enterococcus faecalis [1] = experiment: Minimum inhibitory concentration against cell wall biosynthesis of vancomycin susceptible (ATCC) Enterococcus faecalis GC 4555; type: functional
Procedure, shortened: (§1)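 Broth microdilution per NCCLS M7-A3. Mueller–Hinton broth for staphylococci and enterococci, 2-fold serial dilutions of agent. Final inoculum 1–5 × 10^5 CFU/mL.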

Staphylococcus aureus [2] = experiment: Minimum inhibitory concentration against cell wall biosynthesis of methicillin susceptible Staphylococcus aureus GC 4543; type: functional
Procedure, shortened: (§2)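 Broth microdilution per NCCLS M7-A3 in Mueller–Hinton broth, aerobic. Agents tested as 2-fold serial dilutions, with a final inoculum of 1–5 × 10^5 CFU/mL. Plates incubated 18–22 h at 35 °C in ambient air. MIC read as the endpoint.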

[3] = target: T1, UDP-N-acetylenolpyruvoylglucosamine reductase (Escherichia coli K-12, UniProt P08373); experiment: Inhibitory concentration against MurB enzyme in Escherichia coli
T1 sequence (P08373 whole entry): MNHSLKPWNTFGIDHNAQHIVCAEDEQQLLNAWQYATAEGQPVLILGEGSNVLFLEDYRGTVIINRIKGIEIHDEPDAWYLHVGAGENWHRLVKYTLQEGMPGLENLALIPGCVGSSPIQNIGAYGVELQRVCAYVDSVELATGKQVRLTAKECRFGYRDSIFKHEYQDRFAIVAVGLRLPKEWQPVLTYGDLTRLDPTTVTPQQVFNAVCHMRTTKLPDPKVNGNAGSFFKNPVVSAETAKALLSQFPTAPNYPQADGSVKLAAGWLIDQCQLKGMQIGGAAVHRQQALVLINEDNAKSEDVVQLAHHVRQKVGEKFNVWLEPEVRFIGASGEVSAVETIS
Procedure, shortened: (§3)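 Enzyme (20 nM) preincubated 20 min with inhibitor, then substrates added to final 50 µM EP-UNAG and 100 µM NADPH. Activity followed spectrophotometrically. At least six inhibitor concentrations between 1.5 and 50 µM per compound. IC50 from sigmoid Hill curve fit (0–100).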

Staphylococcus aureus [4] = experiment: Minimum inhibitory concentration against cell wall biosynthesis of methicillin resistant Staphylococcus aureus GC 1131; type: functional; procedure, shortened: as §2
[5] = target: UDP-N-acetylglucosamine 1-carboxyvinyltransferase (Escherichia coli K-12, UniProt P0A749); experiment: Inhibitory concentration against MurA enzyme in Escherichia coli
Sequence of UDP-N-acetylglucosamine 1-carboxyvinyltransferase (P0A749 whole entry): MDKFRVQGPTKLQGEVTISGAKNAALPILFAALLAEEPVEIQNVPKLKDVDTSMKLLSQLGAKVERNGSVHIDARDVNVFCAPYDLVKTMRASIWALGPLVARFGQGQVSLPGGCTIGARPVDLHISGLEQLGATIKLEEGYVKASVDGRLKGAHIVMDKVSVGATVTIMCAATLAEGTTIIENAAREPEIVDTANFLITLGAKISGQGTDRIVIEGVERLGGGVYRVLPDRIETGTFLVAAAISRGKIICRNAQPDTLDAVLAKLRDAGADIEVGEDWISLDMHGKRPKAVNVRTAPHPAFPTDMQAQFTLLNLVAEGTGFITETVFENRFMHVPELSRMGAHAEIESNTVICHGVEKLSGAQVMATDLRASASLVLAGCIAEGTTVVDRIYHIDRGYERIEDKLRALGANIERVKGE
Procedure, shortened: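 Enzyme preincubated with inhibitor 10 min at 37 °C before substrates were added. Reaction ran 30 min at 37 °C and was stopped with malachite green reagent (0.03% malachite green, 1.4% ammonium molybdate, 1.3 N HCl) for phosphate read-out.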

Escherichia coli [6] = experiment: Minimum inhibitory concentration against cell wall biosynthesis of Escherichia coli GC 4559; type: functional; procedure, shortened: as §1
[7] = Minimum inhibitory concentration against cell wall biosynthesis of methicillin-susceptible Coagulase negative staphylococcus GC 646 (MSCNS); type: functional; procedure, shortened: as §1
Streptococcus pneumoniae [8] = experiment: Minimum inhibitory concentration against cell wall biosynthesis of penicillin resistant Streptococcus pneumoniae GC 1894 (PRSP); type: functional
Procedure, shortened: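 Broth microdilution per NCCLS M7-A3, using Mueller–Hinton broth supplemented with 5% sheep blood. Agents tested as 2-fold serial dilutions, with a final inoculum of 1–5 × 10^5 CFU/mL.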

[9] = target: T2, UDP-N-acetylenolpyruvoylglucosamine reductase (Staphylococcus aureus, UniProt P61431); experiment: Inhibitory concentration against MurB enzyme in Staphylococcus aureus; procedure, shortened: as §3
T2 sequence (P61431 whole entry): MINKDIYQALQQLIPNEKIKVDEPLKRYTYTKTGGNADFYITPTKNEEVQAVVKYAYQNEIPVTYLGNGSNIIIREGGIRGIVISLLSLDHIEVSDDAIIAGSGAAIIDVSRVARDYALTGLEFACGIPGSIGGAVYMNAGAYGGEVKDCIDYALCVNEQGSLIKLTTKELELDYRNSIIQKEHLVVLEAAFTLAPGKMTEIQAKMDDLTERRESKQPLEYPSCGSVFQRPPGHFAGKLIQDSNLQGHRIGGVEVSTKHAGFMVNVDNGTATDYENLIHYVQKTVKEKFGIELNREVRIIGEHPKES

Streptococcus pneumoniae [10] = experiment: Minimum inhibitory concentration against cell wall biosynthesis of penicillin resistant Streptococcus pneumoniae GC 1894 (PRSP) in the presence of 4% bovine serum albumin; type: functional
Enterococcus faecalis [11] = experiment: Minimum inhibitory concentration against cell wall biosynthesis of vancomycin resistant Enterococcus faecalis GC 2242 (VRE); type: functional; procedure, shortened: as §2
Escherichia coli [12] = experiment: Minimum inhibitory concentration against cell wall biosynthesis of Escherichia coli GC 4560; type: functional

SMILES | MIC (Enterococcus faecalis [1]) [µM] | MIC (Staphylococcus aureus [2]) [µM] | IC50 [3] [µM] | MIC (Staphylococcus aureus [4]) [µM] | IC50 [5] [µM] | MIC (Escherichia coli [6]) [µM] | MIC [7] [µM] | MIC (Streptococcus pneumoniae [8]) [µM] | IC50 [9] [µM] | MIC (Streptococcus pneumoniae [10]) [µM] | MIC (Enterococcus faecalis [11]) [µM] | MIC (Escherichia coli [12]) [µM]
O=C1C(CCOCc2ccccc2)C(=O)N(c2ccc(Cl)cc2)N1c1ccc(Cl)cc1 | 200 (≈ 91.1 µg/mL) | 200 (≈ 91.1 µg/mL) | 11 | 100 (≈ 45.5 µg/mL) | 33.4 | > 200 | 200 (≈ 91.1 µg/mL) | 25 (≈ 11.4 µg/mL) | 11 | > 200 | 100 (≈ 45.5 µg/mL) | 200 (≈ 91.1 µg/mL)
O=C1C(Cc2ccc(Cl)cc2Cl)C(=O)N(c2ccc(Cl)cc2)N1c1ccc(Cl)cc1 | 100 (≈ 48 µg/mL) | 50 (≈ 24 µg/mL) | 11 | 50 (≈ 24 µg/mL) | > 50 | > 200 | 50 (≈ 24 µg/mL) | 12.5 (≈ 6 µg/mL) | 29 | > 200 | 50 (≈ 24 µg/mL) | 100 (≈ 48 µg/mL)
CC1(CC(=O)c2ccc(F)cc2F)C(=O)N(c2ccc(Cl)cc2)N(c2ccc(Cl)cc2)C1=O | 200 (≈ 97.9 µg/mL) | > 200 | 49 |  | > 50 | > 200 | > 200 | > 200 | > 50 | > 200 | 100 (≈ 48.9 µg/mL) | > 200
CCCCCCCC1C(=O)N(c2ccc(Cl)cc2)N(c2ccc(Cl)cc2)C1=O | 200 (≈ 83.9 µg/mL) | 100 (≈ 41.9 µg/mL) | 42 | 100 (≈ 41.9 µg/mL) | > 50 | > 200 | 200 (≈ 83.9 µg/mL) | 6.25 (≈ 2.62 µg/mL) |  | > 200 | 100 (≈ 41.9 µg/mL) | > 200
O=C1C(Cc2ccccc2Cl)C(=O)N(c2ccc(Cl)cc2)N1c1ccc(Cl)cc1 | > 200 | > 200 | > 50 |  | > 50 | > 200 | > 200 | 12.5 (≈ 5.57 µg/mL) | > 50 | > 200 |  | > 200
O=C1C(Cc2cc(C(F)(F)F)cc(C(F)(F)F)c2)C(=O)N(c2ccc(Cl)cc2)N1c1ccc(Cl)cc1 | 50 (≈ 27.4 µg/mL) | 25 (≈ 13.7 µg/mL) | 12 | 25 (≈ 13.7 µg/mL) | > 50 | 50 (≈ 27.4 µg/mL) | 50 (≈ 27.4 µg/mL) | 6.25 (≈ 3.42 µg/mL) |  | > 200 | 25 (≈ 13.7 µg/mL) | > 200
O=C(CCCC1C(=O)N(c2ccc(Cl)cc2)N(c2ccc(Cl)cc2)C1=O)c1ccc(F)cc1 | 50 (≈ 24.3 µg/mL) | 50 (≈ 24.3 µg/mL) | 10 | 50 (≈ 24.3 µg/mL) | 32.4 | > 200 | 100 (≈ 48.5 µg/mL) | 12.5 (≈ 6.07 µg/mL) | 11 | > 200 | 50 (≈ 24.3 µg/mL) | 200 (≈ 97.1 µg/mL)
O=C(CC1(CC(=O)c2ccc(F)cc2F)C(=O)N(c2ccc(Cl)cc2)N(c2ccc(Cl)cc2)C1=O)c1ccc(F)cc1F | 12.5 (≈ 7.87 µg/mL) | 12.5 (≈ 7.87 µg/mL) | 5.8 | 12.5 (≈ 7.87 µg/mL) | 9.6 | > 200 | 25 (≈ 15.7 µg/mL) | 3.12 (≈ 1.96 µg/mL) | 5.2 | > 200 | 12.5 (≈ 7.87 µg/mL) | 100 (≈ 62.9 µg/mL)
O=C(CCC1C(=O)N(c2ccc(Cl)cc2)N(c2ccc(Cl)cc2)C1=O)c1ccc(F)cc1 | 100 (≈ 47.1 µg/mL) | 100 (≈ 47.1 µg/mL) | 13 | 100 (≈ 47.1 µg/mL) | 46.9 | > 200 | 200 (≈ 94.3 µg/mL) | 50 (≈ 23.6 µg/mL) | 18 | > 200 | 100 (≈ 47.1 µg/mL) | 200 (≈ 94.3 µg/mL)
CCN(CCC1C(=O)N(c2ccc(Cl)cc2)N(c2ccc(Cl)cc2)C1=O)Cc1ccccc1 | > 200 | > 200 | > 50 | 200 (≈ 96.5 µg/mL) | > 50 | > 200 | > 200 | 100 (≈ 48.2 µg/mL) | > 50 | > 200 | 200 (≈ 96.5 µg/mL) | > 200
CC1(CCCCCCc2ccccc2)C(=O)N(c2ccc(Cl)cc2)N(c2ccc(Cl)cc2)C1=O | 200 (≈ 99.1 µg/mL) | > 200 | > 50 |  | > 50 | > 200 | > 200 | 0.78 (≈ 0.386 µg/mL) | > 50 | > 200 | 100 (≈ 49.5 µg/mL) | 200 (≈ 99.1 µg/mL)
O=C1C(CCc2ccccc2)C(=O)N(c2ccc(Cl)cc2)N1c1ccc(Cl)cc1 | > 200 | 200 (≈ 85.1 µg/mL) | 35 | 200 (≈ 85.1 µg/mL) | > 50 | > 200 | 200 (≈ 85.1 µg/mL) | 50 (≈ 21.3 µg/mL) |  | > 200 | 200 (≈ 85.1 µg/mL) | 200 (≈ 85.1 µg/mL)
CCN(CC)CCC1C(=O)N(c2ccc(Cl)cc2)N(c2ccc(Cl)cc2)C1=O | 200 (≈ 84.1 µg/mL) | > 200 | > 50 | 100 (≈ 42 µg/mL) | > 50 | > 200 | 200 (≈ 84.1 µg/mL) | 100 (≈ 42 µg/mL) |  | > 200 | 200 (≈ 84.1 µg/mL) | > 200
O=C1C(Cc2ccccc2)C(=O)N(c2ccc(Cl)cc2)N1c1ccc(Cl)cc1 | > 200 | 200 (≈ 82.3 µg/mL) | > 50 | 200 (≈ 82.3 µg/mL) | > 50 | > 200 | > 200 | 200 (≈ 82.3 µg/mL) |  | > 200 |  | > 200
CC1(CCOCc2ccccc2)C(=O)N(c2ccc(Cl)cc2)N(c2ccc(Cl)cc2)C1=O | > 200 | > 200 | 20 | 200 (≈ 93.9 µg/mL) | > 50 | > 200 | > 200 | 100 (≈ 46.9 µg/mL) |  | > 200 |  | > 200
O=C1C(CCCc2ccccc2)C(=O)N(c2ccc(Cl)cc2)N1c1ccc(Cl)cc1 | > 200 | 200 (≈ 87.9 µg/mL) | 10 | 200 (≈ 87.9 µg/mL) | 44.3 | > 200 | > 200 | 25 (≈ 11 µg/mL) |  | > 200 | 200 (≈ 87.9 µg/mL) | 200 (≈ 87.9 µg/mL)
O=C1N(c2ccc(Cl)cc2)N(c2ccc(Cl)cc2)C(=O)C1(CCCCCCc1ccccc1)CCCCCCc1ccccc1 | > 200 | 200 (≈ 128 µg/mL) | 7.2 | > 200 | 9.9 | > 200 | > 200 | 100 (≈ 64.2 µg/mL) | 8.2 | > 200 | 200 (≈ 128 µg/mL) | > 200
O=C1C(CCSCc2ccccc2)C(=O)N(c2ccc(Cl)cc2)N1c1ccc(Cl)cc1 | 100 (≈ 47.1 µg/mL) | 25 (≈ 11.8 µg/mL) | 5.2 |  | 9.8 | > 200 | 50 (≈ 23.6 µg/mL) | 6.25 (≈ 2.95 µg/mL) | 5.1 | > 200 | 50 (≈ 23.6 µg/mL) | 200 (≈ 94.3 µg/mL)
COc1cccc(CC2C(=O)N(c3ccc(Cl)cc3)N(c3ccc(Cl)cc3)C2=O)c1 | > 200 | > 200 | 50 |  | > 50 | > 200 | 200 (≈ 88.3 µg/mL) | 200 (≈ 88.3 µg/mL) |  | > 200 |  | > 200
Cc1c(OCC(=O)c2ccc(F)cc2F)n(-c2ccc(Cl)cc2)n(-c2ccc(Cl)cc2)c1=O | > 200 |  | > 50 |  | > 50 | > 200 | > 200 |  | > 50 |  |  | > 200
O=C1C(Cc2cccc(C(F)(F)F)c2)C(=O)N(c2ccc(Cl)cc2)N1c1ccc(Cl)cc1 | > 200 | > 200 | 18 |  | > 50 | > 200 | > 200 | 50 (≈ 24 µg/mL) |  | > 200 |  | > 200
CCC(CC)CC1C(=O)N(c2ccc(Cl)cc2)N(c2ccc(Cl)cc2)C1=O | 200 (≈ 81.1 µg/mL) | 100 (≈ 40.5 µg/mL) | 50 | 100 (≈ 40.5 µg/mL) | > 50 | > 200 | 200 (≈ 81.1 µg/mL) | 25 (≈ 10.1 µg/mL) |  | > 200 | 100 (≈ 40.5 µg/mL) | 200 (≈ 81.1 µg/mL)
